The source of these data is ChEMBL document CHEMBL1158568, “In silico directed chemical probing of the adenosine receptor family” (Bioorg Med Chem, 2010).

Broadly, the inhibition is how much of the control response was suppressed. Usually Ki stands for the dissociation constant of the complex between target and ligand, obtained from inhibition or displacement. A word on the pKb: it is −log10 of the Kb, conventionally taken in molar units.

In assay [1] the target is Adenosine receptor A2a (Homo sapiens, UniProt P29274). In words: Displacement of [3H]ZM241385 from human adenosine A2A receptor expressed in human HeLa cells at 10 uM after 30 mins by beta scintillation counting. It counts as cell-based. The gist of the method:
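Membranes from HeLa-A2A cells, 10 lg protein, in 50 mM Tris–HCl, 1 mM EDTA, 10 mM MgCl2, 2 UI/mL adenosine deaminase, pH 7.4; 3 nM [3H]ZM241385, 30 min at 25 °C, duplicates. 50 µM NECA defined non-specific binding. Single 10 µM point or six concentrations 10 nM–100 µM; Ki by Cheng–Prusoff.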
In general terms: In a radioligand displacement assay an active substance lowers the binding of a labelled ligand.

In assay [2] the target is T1, Adenosine receptor A1 (Homo sapiens) (UniProt P30542).
T1 sequence (whole entry): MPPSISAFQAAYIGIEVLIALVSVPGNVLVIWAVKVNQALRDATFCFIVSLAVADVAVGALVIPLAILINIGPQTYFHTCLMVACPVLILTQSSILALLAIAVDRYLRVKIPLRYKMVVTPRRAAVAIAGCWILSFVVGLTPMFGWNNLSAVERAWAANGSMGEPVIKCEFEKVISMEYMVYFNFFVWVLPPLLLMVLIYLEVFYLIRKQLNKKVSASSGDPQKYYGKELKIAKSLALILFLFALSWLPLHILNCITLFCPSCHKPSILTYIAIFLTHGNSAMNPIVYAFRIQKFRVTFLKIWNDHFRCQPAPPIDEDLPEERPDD
In words: Displacement of [3H]DPCPX from human adenosine A1 receptor expressed in CHO cells at 10 uM after 60 mins by beta scintillation counting. The class given is cell-based. Summed up:
(§1)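 Membranes of CHO-A1 cells (15 lg protein) in 20 mM Hepes, 100 mM NaCl, 10 mM MgCl2, 2 units/ml adenosine deaminase, pH 7.4, with 2 nM [3H]DPCPX; 60 min at 25 °C, duplicates. Non-specific binding with 10 µM (R)-PIA. Filtration, scintillation counting. Single point at 10 µM or six concentrations 10 nM–100 µM; Ki by Cheng–Prusoff.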

Assay [3] addresses T2, Adenosine receptor A2b (Homo sapiens) (UniProt P29275).
T2 sequence (whole entry): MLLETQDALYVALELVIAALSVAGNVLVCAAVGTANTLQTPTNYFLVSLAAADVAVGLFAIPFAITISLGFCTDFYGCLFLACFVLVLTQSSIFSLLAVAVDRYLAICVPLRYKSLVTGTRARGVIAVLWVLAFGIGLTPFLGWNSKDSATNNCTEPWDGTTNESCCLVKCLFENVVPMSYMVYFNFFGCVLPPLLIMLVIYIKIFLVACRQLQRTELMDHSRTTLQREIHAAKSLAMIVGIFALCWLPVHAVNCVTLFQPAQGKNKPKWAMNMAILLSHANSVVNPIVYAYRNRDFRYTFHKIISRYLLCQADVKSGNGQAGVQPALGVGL
Briefly: Displacement of [3H]DPCPX from human adenosine A2B receptor expressed in HEK293 cells at 10 uM after 30 mins by beta scintillation counting. It counts as cell-based.

The target of assay [4] is T3, Adenosine receptor A3 (Homo sapiens) (UniProt P0DMS8).
T3 sequence (whole entry): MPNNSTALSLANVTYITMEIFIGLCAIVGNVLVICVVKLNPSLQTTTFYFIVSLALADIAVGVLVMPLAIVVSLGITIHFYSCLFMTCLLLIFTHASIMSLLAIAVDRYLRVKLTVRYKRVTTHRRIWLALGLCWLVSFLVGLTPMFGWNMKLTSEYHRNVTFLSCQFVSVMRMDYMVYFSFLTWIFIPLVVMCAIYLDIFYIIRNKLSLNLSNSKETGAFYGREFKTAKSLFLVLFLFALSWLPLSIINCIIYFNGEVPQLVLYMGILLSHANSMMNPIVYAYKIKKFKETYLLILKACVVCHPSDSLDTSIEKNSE
In words: Displacement of [3H]NECA from human adenosine A3 receptor expressed in human HeLa cells at 10 uM after 180 mins by beta scintillation counting. It counts as cell-based. Summed up:
(§2)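 HeLa-A3 membranes (90 lg protein) in 50 mM Tris–HCl, 1 mM EDTA, 5 mM MgCl2, 2 UI/mL adenosine deaminase, pH 7.4; 30 nM [3H]NECA, 180 min at 25 °C, triplicates, GF/B filtration. Non-specific with 100 µM (R)-PIA. Tested at 10 µM or six concentrations 10 nM–100 µM; Ki by Cheng–Prusoff.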

The target in assay [5] is T4, Adenosine receptor A1 (Homo sapiens, UniProt P30542).
T4 sequence (P30542 whole entry): T1 sequence (whole entry)
Briefly: Displacement of [3H]DPCPX from human adenosine A1 receptor expressed in CHO cells after 60 mins by beta scintillation counting. The class given is cell-based. Summed up: as §1

For assay [6], the target named is T4, Adenosine receptor A1. Briefly: Antagonist activity at human adenosine A1 receptor expressed in forskolin-stimulated CHO cells assessed as inhibition of […]-induced decrease in cAMP level pre-incubated for 15 mins by enzyme immunoassay. It counts as functional, cell-based. The gist of the method:
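CHO-A1 cells, 20,000/well, grown in EMEM F-12 with 10% FCS; washed, pre-incubated 15 min at 37 °C with 20 µM rolipram plus test compound, then 0.1 µM NECA 15 min and 3 µM forskolin 3 min. Intracellular cAMP read by enzyme immunoassay at 450 nm; pKB from IC50 by Leff–Dougall equation.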
On the technique in general: Cyclic AMP is a second messenger, typically raised through Gs and lowered through Gi signalling.

Assay [7] addresses T5, Alpha-2A adrenergic receptor (Homo sapiens) (UniProt P08913).
T5 sequence (whole entry): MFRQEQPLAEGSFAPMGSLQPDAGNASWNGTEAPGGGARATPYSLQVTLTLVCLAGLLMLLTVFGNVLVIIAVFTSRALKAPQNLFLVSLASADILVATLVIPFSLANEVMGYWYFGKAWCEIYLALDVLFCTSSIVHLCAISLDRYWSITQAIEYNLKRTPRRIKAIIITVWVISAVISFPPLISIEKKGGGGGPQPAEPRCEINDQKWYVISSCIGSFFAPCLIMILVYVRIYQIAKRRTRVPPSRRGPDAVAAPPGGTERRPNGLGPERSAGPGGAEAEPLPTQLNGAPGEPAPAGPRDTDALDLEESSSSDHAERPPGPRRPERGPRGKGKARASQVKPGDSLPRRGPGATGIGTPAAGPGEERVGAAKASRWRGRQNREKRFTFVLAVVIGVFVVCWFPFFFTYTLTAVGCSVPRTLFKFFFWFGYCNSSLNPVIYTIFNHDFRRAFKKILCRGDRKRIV
In words: Displacement of [3H]MK912 from human adrenergic alpha2A receptor expressed in CHO cells at 10 uM after 30 mins by beta scintillation counting. It counts as cell-based. Summed up:
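CHO-a2A membranes (25 lg protein) in 25 mM Na2PO4, pH 7.4, with 0.37 nM [3H]MK-912 and compound at 10 µM; 30 min at 25 °C, duplicates. Non-specific binding with 100 µM norepinephrine; filtration and scintillation counting.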

In assay [8] the target is Histamine H1 receptor (Homo sapiens) (UniProt P35367). In words: Displacement of [3H]pyrilamine from human histamine H1 receptor expressed in CHO cells at 10 uM after 60 mins by beta scintillation counting. The class given is cell-based. The gist of the method: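 CHO-H1 membranes (1 lg protein) in 50 mM Tris–HCl pH 7.4 with 2 nM [3H]pyrilamine and compound at 10 µM; 60 min at 27 °C, duplicates. 10 µM triprolidine for non-specific binding; GF/C filtration, scintillation counting.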
Histamine H1 receptor (Homo sapiens), sequence (P35367 whole entry): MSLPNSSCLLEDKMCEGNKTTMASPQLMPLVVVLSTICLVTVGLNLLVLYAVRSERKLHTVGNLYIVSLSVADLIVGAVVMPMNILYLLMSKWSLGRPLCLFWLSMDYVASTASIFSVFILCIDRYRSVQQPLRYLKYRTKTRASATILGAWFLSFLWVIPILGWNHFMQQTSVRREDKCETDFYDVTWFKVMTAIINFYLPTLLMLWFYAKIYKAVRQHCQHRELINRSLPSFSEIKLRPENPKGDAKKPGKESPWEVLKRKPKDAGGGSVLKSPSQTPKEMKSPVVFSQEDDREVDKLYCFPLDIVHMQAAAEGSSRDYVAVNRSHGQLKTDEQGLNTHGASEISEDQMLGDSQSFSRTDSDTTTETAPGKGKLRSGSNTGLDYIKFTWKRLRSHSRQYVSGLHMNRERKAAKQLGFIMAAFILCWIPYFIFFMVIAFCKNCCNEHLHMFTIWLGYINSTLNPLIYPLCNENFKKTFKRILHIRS

For assay [9], the target named is 5-hydroxytryptamine receptor 7 (Homo sapiens) (UniProt P34969). In words: Displacement of [3H]SB269970 from human 5HT7 receptor expressed in HEK293 cells at 10 uM after 60 mins by beta scintillation counting. It counts as cell-based. Summed up:
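HEK-293-5-HT7 membranes (5 lg protein) in 50 mM Tris–HCl, 4 mM CaCl2, 1 mM ascorbic acid, 0.1 mM pargyline, pH 7.4; 2 nM [3H]SB269970, compound at 10 µM, 60 min at 37 °C, duplicates. Non-specific defined with 25 µM clozapine.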

Assay [10] addresses T6, Adenosine receptor A3 (Homo sapiens, UniProt P0DMS8).
T6 sequence (P0DMS8 whole entry): T3 sequence (whole entry)
Briefly: Displacement of [3H]NECA from human adenosine A3 receptor expressed in human HeLa cells after 180 mins by beta scintillation counting. The class given is cell-based. Summed up: as §2

For assay [11], the target named is T6, Adenosine receptor A3. In words: Antagonist activity at human adenosine A3 receptor expressed in forskolin-stimulated CHO cells assessed as inhibition of […]-induced decrease in cAMP level pre-incubated for 15 mins by enzyme immunoassay. It counts as functional, cell-based. Summed up: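 Using CHO-A3 cells (20,000/well, DMEM F-12, 10% FCS), test compound plus 30 µM rolipram pre-incubated 15 min at 37 °C; 1 µM NECA added 15 min, then 10 µM forskolin 3 min. cAMP by enzyme immunoassay at 450 nm; pKB by Leff–Dougall equation.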

The target of assay [12] is T7, Adenosine receptor A2b (Homo sapiens, UniProt P29275).
T7 sequence (P29275 whole entry): T2 sequence (whole entry)
In words: Displacement of [3H]DPCPX from human adenosine A2B receptor expressed in HEK293 cells after 30 mins by beta scintillation counting. The class given is cell-based.

For assay [13], the target named is T7, Adenosine receptor A2b. In words: Antagonist activity at human adenosine A2B receptor expressed in HEK293 cells assessed as inhibition of […]-induced cAMP accumulation pre-incubated for 15 mins by enzyme immunoassay. The class given is functional, cell-based. The gist of the method:
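HEK-293 A2B cells seeded 10,000/well in EMEM F-12 with 10% FCS; 15 min pre-incubation at 37 °C with 30 µM rolipram and test compound, followed by 10 µM NECA for 15 min. Enzyme-immunoassay readout of intracellular cAMP at 450 nm; pKB by Leff–Dougall equation.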

Adenosine receptor A2a, sequence (P29274 whole entry): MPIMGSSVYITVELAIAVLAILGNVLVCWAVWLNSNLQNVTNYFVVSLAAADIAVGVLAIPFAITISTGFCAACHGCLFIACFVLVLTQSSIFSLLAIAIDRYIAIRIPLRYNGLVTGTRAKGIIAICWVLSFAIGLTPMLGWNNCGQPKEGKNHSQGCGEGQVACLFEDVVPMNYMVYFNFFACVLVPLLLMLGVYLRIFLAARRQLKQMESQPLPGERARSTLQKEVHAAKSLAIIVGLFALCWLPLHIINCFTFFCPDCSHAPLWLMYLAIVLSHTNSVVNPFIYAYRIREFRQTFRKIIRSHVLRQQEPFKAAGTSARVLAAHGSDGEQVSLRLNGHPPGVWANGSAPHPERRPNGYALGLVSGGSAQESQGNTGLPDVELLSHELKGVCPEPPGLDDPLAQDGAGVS
5-hydroxytryptamine receptor 7 (Homo sapiens), sequence (P34969 whole entry): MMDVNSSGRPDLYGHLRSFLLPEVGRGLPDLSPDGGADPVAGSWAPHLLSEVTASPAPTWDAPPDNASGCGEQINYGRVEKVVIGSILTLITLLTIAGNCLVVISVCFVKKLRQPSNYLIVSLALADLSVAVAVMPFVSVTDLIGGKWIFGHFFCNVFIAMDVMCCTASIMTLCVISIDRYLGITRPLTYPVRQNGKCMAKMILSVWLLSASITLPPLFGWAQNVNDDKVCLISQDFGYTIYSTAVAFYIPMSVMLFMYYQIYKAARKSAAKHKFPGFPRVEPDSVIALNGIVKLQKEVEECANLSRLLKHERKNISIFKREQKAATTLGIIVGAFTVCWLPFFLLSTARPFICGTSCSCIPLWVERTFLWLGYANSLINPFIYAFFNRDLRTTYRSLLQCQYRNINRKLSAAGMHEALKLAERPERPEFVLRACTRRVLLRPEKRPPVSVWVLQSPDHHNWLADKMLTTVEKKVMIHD

On to `O=C(/N=C1\c2ccccc2CN1c1ncccn1)Nc1ccccc1`, for which the inhibition turned out to be 6.7% in assay [1] and 38.5% in assay [2].

As to `NC(=O)c1nc(-c2cccc(O)c2)nc2c1ncn2-c1ccccc1`, the inhibition in assay [1] was determined as 4.5%; in assay [3], 0.5%; in [4], 23.1%; in assay [2] it was 25.5%.

As for `OC1=NCC2C(C=NN2Cc2ccccc2)C(c2ccc(Br)cc2)S1` (stereo unspecified), the inhibition in assay [1] is 8.1%; in assay [2] it was 18.8%.

Consider `COc1ccc(-c2nc(N3CCOCC3)c3ncn(-c4ccc(F)cc4)c3n2)cc1`, for which the inhibition is 5% in assay [1], 3% in [3], 31.8% in assay [4] and 18.8% in assay [2].

For the molecule `Cc1cc(NC(=O)C2=C3N=C(c4cccs4)C=C(C(F)(F)F)N3NC2)no1`, the inhibition in assay [1] was 63%; in assay [2], 79%.

Consider `O=C(Nc1ccco1)c1nc2nc(-c3cccs3)cc(C(F)(F)F)c2s1`, for which the inhibition turned out to be 70.5% in assay [1] and 60.7% in [2].

In the case of `CCO/C=N/c1c(C#N)ncn1Cc1ccccc1`, the inhibition in assay [1] was found to be 15.2%; in assay [3], 2%; in [4], 1.9%; in [2] it was 9.8%.

In the case of `COc1cn(-c2ccccc2)nc1C(=O)Nc1ccc(C)cn1`, the inhibition amounted to 59.6% in [1] and 51.9% in [2].

Consider `Cc1ccc(-n2cnc3c(N4CCSCC4)nc(-c4ccc(C#N)cc4)nc32)cc1`, for which the inhibition in assay [1] turned out to be 14.3%; in assay [3], 4.3%; in [4], 1.9%; in assay [2], 6.8%.

Consider `CN1N=C(C(=O)Nc2ccc(Cl)cn2)C2COc3ccccc3C21` (stereo unspecified), for which the figures for the inhibition in assay [1] and in [2] were 13.3% and 8%, respectively.

As for `CCO/C(C)=N/c1c(C#N)ncn1Cc1ccccc1`, the inhibition in [1] amounted to 9.8%; in assay [3], 9.9%; in [4] it was 28%; in assay [2] it was 1.2%.

`C=CCOc1cccc(-c2nc(O)c3c4ccccc4c(=O)n(CC)n23)c1`: the inhibition was determined as 10.9% in assay [1], 5% in [3], 39% in assay [4] and 87.3% in [2]. This molecule also showed a Ki in [5] of 15.8 nM. For the same molecule, the negative logarithm of the Kb (pKb) in [6] is 6.8. Moreover, the Activity in assay [7] was determined as 14%; in [8] it was 42%; in [9], 20%.

Turning to `Cc1ccc(-n2cnc3c(N4CCOCC4)nc(-c4ccc(C#N)cc4)nc32)cc1`, the inhibition in assay [1] was 6.1%; in [3], 6.8%; in [4], 3%; in assay [2], 7.6%.

Regarding `Cc1ccc(-c2ncc3[nH]c(=O)n(Cc4ccccc4)c3n2)cc1`, the inhibition in assay [1] amounted to 20%; in [3] it was 2.6%; in assay [4] it was 71.1%; in assay [2], 37.5%. This molecule also showed an inhibition constant (Ki) in [10] of 316 nM. Further, in assay [11], the pKb was determined as 6.3. Also, the Activity came out at 18% in assay [7], 17% in assay [8] and 1% in [9].

As for `N#Cc1ccc(-c2nc(N3CCCCC3)c3ncn(-c4ccc(F)cc4)c3n2)cc1`, the inhibition in [1] was 0.4%; in assay [3], 6.9%; in [4], 15.1%; in [2], 0.8%.

Consider `NC(=O)c1nc(-c2ccccc2O)nc2c1ncn2Cc1ccccc1`, for which the inhibition was 22.9% in assay [1], 9.5% in assay [3], 10.9% in [4] and 11.1% in assay [2].

Take `N=C1c2c(C(N)=O)nc(-c3ccccc3O)n2CN1c1ccc(O)cc1`: the inhibition stood at 15.2% in assay [1], 55.4% in assay [3], 26.1% in assay [4] and 26.8% in [2]. In addition, the affinity in assay [12] corresponds to a Ki of 1580 nM. In addition, the pKb in assay [13] came to 5.7. Further, the Activity in assay [7] worked out at 28%; in assay [8], 17%; in assay [9], 11%.
